Screens from PubChem.
Shown are actives, neighbours in structure and some others; about 2.3% of the full set was active somewhere.
TRPC6 activator = mouse TRPC6 channel activators, primary screen, cell-based, HEK293, membrane potential dye; AID 2550, 2010; actives 0.13% (n = 310,000); B-score at 10 µM; HEK293-TRPC6 membrane potential dye fluorescence; hits give high values; Short transient receptor potential channel 6 (Mus musculus), Q61143;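 active = B-score of the integrated fluorescence ratio above library mean plus 3 SD, and starting fluorescence ratio within library mean plus 5 SD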;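 also: higher score means more depolarization so channel activation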
TRPC6 inhibitor = mouse TRPC6 channel inhibitors, primary screen, cell-based, HEK293, membrane potential dye; Short transient receptor potential channel 6 (Mus musculus), Q61143; ACh-evoked depolarization; hits give low values; B-score at 10 µM; actives 1.1% (n = 310,000); AID 2553, 2010;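 active = B-score under library mean minus 3 SD, initial fluorescence not abnormally high, positive integrated signal ratio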;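 also: B-score derived from integrated fluorescence ratio over the kinetic read; more negative B-score means stronger inhibition of depolarization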
TRPC4 inh = inhibitors of mouse TRPC4 channel, primary screen, Fluo4 calcium, HEK293 TRPC4beta/mu-opioid cells; Short transient receptor potential channel 4 (Mus musculus), Q9QUQ5; DAMGO-evoked Fluo4 calcium flux; hits give low values; B-score at 10 µM; actives 0.39% (n = 300,000); AID 2247, 2010;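 active = B-score over 3 SD under the library average, no early fluorescence shift, positive overall ratio signal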
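material = TRPC4beta/mu-opioid receptor HEK293 cell line | probe or stimulus = sequential submaximal and maximal DAMGO stimulation | compound dosing = one concentration per compound | measured by = Fluo4 Ca2+ flux fluorescence | evaluation = integrated fluorescence ratio relative to baseline, converted to per-well B score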
TRPC4 potent = positive allosteric modulators of TRPC4, primary screen, cell-based, mouse TRPC4beta, HEK293 mu-opioid, Fluo-4 calcium; B-score at 10 µM; actives 0.42% (n = 310,000); AID 2227, 2009; Short transient receptor potential channel 4 (Mus musculus), Q9QUQ5; DAMGO EC20, Fluo-4 Ca2+ flux; hits give high values;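 active = B-score of calcium response area above 5 SD of library B-scores, with initial fluorescence ratio within 5 SD of library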;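 also: B-score of integrated fluorescence ratio over time as area under calcium response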
TRPC4 agonist = activators of mouse TRPC4 channel, primary screen, Fluo4 calcium, HEK293 TRPC4beta/mu-opioid cells; Short transient receptor potential channel 4 (Mus musculus), Q9QUQ5; actives 0.49% (n = 310,000); AID 2237, 2010; Fluo4 calcium fluorescence; hits give high values; B-score at 10 µM;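 active = B-score above 5 SD of library B-scores, and initial fluorescence ratio not above library mean plus 5 SD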;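 also: positive B-score marks a calcium rise read as TRPC4 activation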
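Material: HEK293 stable line with TRPC4beta plus mu-opioid receptor; technique: Fluo4 calcium-sensitive dye fluorescence, kinetic, 1 Hz baseline; timing: Fluo4 dye loading 45 min at room temperature, 110 s recording; controls: assay buffer as low control, maximal DAMGO as high control; read-out: integrated baseline-normalised fluorescence ratio, converted to per-well B score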
TRPC4 spec 2 = mouse TRPC4 off-target activity of TRPC6 inhibitors, second screen. inhibition, % at 10 µM. HEK293 TRPC4/MOR, membrane potential dye fluorescence; channel activated by saturating DAMGO dose. actives 42% (n = 920). shares compounds with TRPC6 inhibitor. AID 2776;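 active = compounds whose fluorescence signal differed from control wells by over 3 SD, either direction, in both duplicate plates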
TRPC4 spec = mouse TRPC4 modulation by TRPC6 hits, confirmation, selectivity assay for TRPC6 inhibitor project, cell-based, HEK293 TRPC4/mu-opioid, membrane potential dye; actives 61% (n = 920); activity change, negative = inhibition, % at 10 µM; membrane potential fluorescence; shares compounds with TRPC6 inhibitor;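 active = rise or fall in signal beyond 3 SD of buffer-only wells in both replicate plates, either sign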;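 also: integrated kinetic ratio of fluorescence range over baseline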
HEK293 MPD ctr 2-1 = nonspecific membrane potential effects, parental HEK293, confirmation, counter-screen for TRPC6 inhibitor project, cell-based, second counter screen; shares compounds with TRPC6 inhibitor; parental HEK293 membrane potential dye fluorescence; maximal acetylcholine challenge after compound addition; signal change vs control, % at 10 µM; actives 31% (n = 920); AID 2779, 2010;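 active = membrane potential signal moving either way by over 3 SD of the maximum-effect control, in both duplicate plates, meaning non-specific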
HEK293 MPD ctr-1 = membrane potential modulation in parental HEK293, confirmation, counter-screen for TRPC6 inhibitor project, cell-based; shares compounds with TRPC6 inhibitor; parental HEK293 membrane potential dye fluorescence; membrane potential signal change, % at 10 µM; actives 60% (n = 920);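 active = membrane potential signal shifting up or down by more than 3 SD of buffer-only wells, on both duplicate plates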
HEK293 MPD ctr-2 = parental HEK293 membrane potential modulation, confirmation, counter-screen for TRPC6 modulator project, cell-based | shares compounds with TRPC6 inhibitor | membrane potential dye fluorescence | membrane potential signal change, % at 10 µM | actives 51% (n = 2,400) | AID 488924, 2010;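 active = membrane potential signal moves up or down beyond 5 SD from buffer-only wells, on both duplicate plates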
HEK293 MPD ctr 2-2 = parental HEK293 nonspecific activity of TRPC6 modulators, second screen | shares compounds with TRPC6 inhibitor | membrane potential dye fluorescence; after compound, maximal acetylcholine stimulation | inhibition, % at 10 µM | actives 14% (n = 2,400) | AID 488926;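 active = membrane potential signal drops by more than 5 SD from the mean control signal, in both duplicate plates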;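 also: plate controls were acetylcholine ECmax control wells for no effect and buffer only wells for full effect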
TRPC4 ctr mod = TRPC4 modulation by TRPC6 hit compounds, confirmation, selectivity assay for TRPC6 modulator project, cell-based, HEK293 TRPC4/mu-opioid, membrane potential dye, mouse | shares compounds with TRPC6 inhibitor | membrane potential fluorescence | percent change from control (negative = decrease, positive = increase), % at 10 µM | actives 69% (n = 2,400) | AID 488927, 2010;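 active = membrane potential signal moved up or down beyond 5 SD of buffer control wells, in both duplicate plates, actives on both sides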;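 also: plate controls were assay buffer wells for no effect and DAMGO maximal-effect wells for full effect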
TRPC4 ctr inh 2 = mouse TRPC4 off-target activity of TRPC6 modulators, second screen | inhibition, % at 10 µM | AID 488928 | shares compounds with TRPC6 inhibitor | HEK293 TRPC4/mu-opioid, membrane potential dye fluorescence; stimulated with maximal-effect DAMGO | actives 55% (n = 2,400);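 active = drop in membrane potential signal beyond 5 SD of the control wells in both duplicate plates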;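 also: TRPC4 counter screen for TRPC6 hits run under conditions tuned for TRPC6 not TRPC4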
TRPC6 inh conf = mouse TRPC6 channel inhibitors, confirmation, HEK293 cells, membrane potential dye, duplicate; shares compounds with TRPC6 inhibitor; ACh-evoked depolarization; inhibition, % at 10 µM; actives 43% (n = 3,300); AID 488960, 2010;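 active = fluorescence ratio falls more than 5 SD below the full-stimulation control mean, in both duplicate runs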;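 also: integrated fluorescence ratio of peak minus minimum over baseline after agonist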
TRPC6 act confirm = mouse TRPC6 channel activators, confirmation, HEK293 cells, membrane potential dye, duplicate | shares compounds with TRPC6 inhibitor | HEK293-TRPC6 membrane potential dye fluorescence, FDSS | activation, % at 10 µM | actives 11% (n = 2,800) | AID 488961, 2010;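 active = ratio signal rise beyond 5 SD above unstimulated control wells' mean, seen in both duplicate runs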;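 also: plate controls were buffer EC0 wells for no effect and acetylcholine ECmax response for full effect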
Numbers without * were called inactive; i = inactive; · = no result shown.

SMILES	TRPC6 activator	TRPC6 inhibitor	TRPC4 inh	TRPC4 potent	TRPC4 agonist	HEK293 MPD ctr-2	HEK293 MPD ctr 2-2	TRPC4 ctr mod	TRPC4 ctr inh 2	TRPC6 inh conf	TRPC6 act confirm	others
Cc1cc(Cl)ccc1C(=O)C1CCCN(C(=O)c2cnsn2)C1 (stereo not drawn)	i	-6.74*	i	i	i	·	·	·	·	i	·	TRPC4 spec 2=i;TRPC4 spec=26.3%*;HEK293 MPD ctr 2-1=i;HEK293 MPD ctr-1=17.9%*
CCOc1ccc(N=c2cc(-c3ccc(OC)cc3)oc3ccccc23)cc1	i	i	i	i	i	·	·	·	·	·	·
COC(CSc1nc(N)c2c3c(sc2n1)CN(C)CC3)OC	i	i	i	i	i	·	·	·	·	·	·
Cc1ccc(C(=O)/C=C/NNC(=O)c2ccccc2O)cc1	i	i	i	i	i	·	·	·	·	·	·
C=CCOc1cccc(C(=O)N2CCC(CCC(=O)NC3CC3)CC2)c1	i	i	i	i	i	·	·	·	·	·	·
CCCCn1c2ccc(F)cc2c2nnc(SCCN3CCCCC3)nc21	i	-5.62*	i	i	i	-73.5%*	i	-19.0%*	38.0%*	i	i
CC(C)(C)NCc1ccccc1OCc1cccs1	i	-9.81*	-7*	i	i	·	·	·	·	88.9%*	·	TRPC4 spec 2=31.0%*;TRPC4 spec=38.3%*;HEK293 MPD ctr 2-1=-19.5%*;HEK293 MPD ctr-1=20.6%*
CN(C)CCNS(=O)(=O)c1ccc(N2CCN(c3ccc(F)cc3)CC2)c([N+](=O)[O-])c1	i	-7.01*	i	i	i	·	·	·	·	51.8%*	i	TRPC4 spec 2=40.5%*;TRPC4 spec=-14.2%*;HEK293 MPD ctr 2-1=i;HEK293 MPD ctr-1=-278.0%*
